Among the data in ChEMBL document CHEMBL4028911, “Discovery of a Small-Molecule Bromodomain-Containing Protein 4 (BRD4) Inhibitor That Induces AMP-Activated Protein Kinase-Modulated Autophagy-Associated Cell Death in Breast Cancer” (J Med Chem, 2017) are Activity and inhibition values, retold here.

Activity calls are given as the source filed them. The calls are words filed in the database; no cut-off is given here.

In test [1] the test system is MCF7. Briefly: Induction of autophagy in human MCF7 cells assessed as reduction in cell viability at 1.5 uM administered at 1 hr post […] addition by MTT assay. The class given is functional, cell-based. A digest of the protocol: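 MCF-7 cells pretreated with 3-MA (1 mM) for 1 h, then given 1.5 µM. Viability read by MTT: 4 h incubation with MTT, formazan dissolved in DMSO, absorbance at 570 nm.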
(In general: Tetrazolium dyes change colour on reduction, which living cells bring about.)

The test system of test [2] is MCF7. Kind of test: Induction of autophagy in GFP-LC3 fused human MCF7 cells assessed as increase in LC3 puncta at 1.5 uM by fluorescence microscopy. The class given is functional, cell-based. A digest of the protocol: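 MCF-7 or MDA-MB-231 cells transfected with eGFP-LC3 plasmid, then treated with 1.5 or 3 µM respectively for 24 h. LC3 puncta viewed by fluorescence microscopy.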

For test [3], the target named is T1, Bromodomain-containing protein 4 (Homo sapiens, UniProt O60885). Kind of test: Inhibition of BRD4 in human MCF7 cells assessed as induction of AMPKalpha phosphorylation at thr172 at 1.5 uM in presence of ATG5 siRNA by Western blot analysis. The class given is cell-based. A digest of the protocol:
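Cells given 50 nM ATG5 or negative-control siRNA (Lipofectamine RNAiMAX) and used 48 h later, then exposed to 1.5 μM (MCF-7) or 3 μM (MDA-MB-231). p-AMPKα analysed by western blot with β-actin loading control.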
Background: Immunoblotting shows a protein as a band on a membrane.

A further test relates to MDA-MB-468. Briefly: Induction of autophagy in human MDA-MB-468 cells assessed as increase in LC3-2 expression expression measured up to 48 hrs by Western blot analysis. The class given is functional, cell-based.
Test [4] addresses T1, Bromodomain-containing protein 4. Briefly: Inhibition of BRD4 in human MDA-MB-231 cells assessed as reduction in ATG13 protein expression at 3 uM up to 36 hrs by Western blot analysis. The class given is cell-based. A digest of the protocol: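 MCF-7 (1.5 μM) or MDA-MB-231 (3 μM) cells treated for indicated times. Adherent and floating cells lysed in RIPA with 1 mM PMSF. Equal protein run on 10-15% SDS-PAGE, blotted to PVDF, blocked in milk or BSA, HRP/ECL detection. β-actin loading control.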

As for `Cc1cc(-c2nc3sc4c(c3c(=O)[nH]2)CCN(C)C4)cc(C)c1O`, the outcome with MCF7 [1] was inactive. Further, the result in the test with MCF7 [2] and with MDA-MB-468 was Active. The inhibition result in test [3] and in test [4] was “Active” in each case.
